Screening results as filed in PubChem.
tim10-1 inh = growth inhibitors of tim10-1 mutant yeast, primary screen, luminescence, uHTS | S. cerevisiae tim10-1 ts strain growth, BacTiter-Glo, 24 h | inhibition, % at 20 µM | 330,000 tested, 2.2% active | AID 463190, 2010;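 active = inhibition of at least 40%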;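 note: mutant grown at 25 °C; 0% = DMSO wells with yeast and 100% = wells holding no yeast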
XBP1 UPR activ = activators of adaptive XBP1 UPR arm, primary screen, cell-based, CHO-XBP1 luciferase reporter, luminescence, uHTS. IRE1-XBP1 UPR activation; percent of tunicamycin response, DMSO as zero. activation, % at 20 µM. 330,000 tested, 0.33% active. AID 463104, 2010;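 active = versus positive control, 20 µM dose yields 30% or more activation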;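 note: 100% = tunicamycin at 10 µg/mL and 0% = DMSO only wells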
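Material: CHO cell line with stable XBP1 luciferase reporter; buffer or medium: F12 medium containing 10% fetal bovine serum; compound: single point, 20 µM final compound, 1% DMSO; incubation: 6 h treatment, 37 °C; measured by: glow luminescence from Steady-Glo reagent; evaluation: activation, % of tunicamycin; control set: tunicamycin high, DMSO low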
CHOP UPR activ = activators of apoptotic CHOP UPR arm, primary screen, cell-based, CHO-CHOP luciferase reporter, luminescence, uHTS; 330,000 tested, 0.34% active; UPR activation; percent of tunicamycin response over DMSO baseline; AID 449763, 2010; activation, % at 10 µM;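 active = at 10 µM dose, activation of 40% or more, normalized to positive control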;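 note: 100% = tunicamycin at 10 µg/mL and 0% = DMSO alone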
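System: CHO-CHOP luciferase reporter cell line; amount: 500 cells/well; buffer or medium: F12 medium containing 10% fetal bovine serum; incubation: 6 h compound exposure at 37 °C after overnight seeding; measured by: luciferase luminescence after 10 min with Steady-Glo reagent; evaluation: % reporter activation, DMSO baseline versus tunicamycin full activation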
TIM10 inh = growth inhibitors of isogenic TIM10 control yeast, primary screen, counter-screen for tim10-1 yeast inhibitor project, luminescence, uHTS; S. cerevisiae TIM10 strain growth, BacTiter-Glo luminescence, 24 h; inhibition, % at 10 µM; 330,000 tested, 1.4% active; AID 463195, 2010;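 active = inhibition of 40% or more at the single tested concentration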;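 note: wild-type TIM10 isogenic control strain grown at permissive 25 °C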
tim23-1 inh = growth inhibitors of tim23-1 mutant yeast, primary screen, luminescence, uHTS; inhibition, % at 20 µM; S. cerevisiae tim23-1 growth, BacTiter-Glo luminescence, 24 h; 330,000 tested, 1.3% active; AID 463212, 2010;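 active = growth inhibition of the mutant yeast at or above 50%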;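 note: temperature-sensitive mutant grown at 25 °C; plate controls were DMSO-treated mutant yeast for no effect and medium wells lacking yeast for full effect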
tim23-1 conf = tim23-1 mutant yeast growth inhibitors, confirmation, luminescence, single concentration. inhibition, % at 20 µM. 4,400 tested, 83% active. S. cerevisiae tim23-1 growth, BacTiter-Glo luminescence, 24 h. shares compounds with tim23-1 inh;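 active = inhibition above about 39% in either of two replicate wells at 20 µM, limit read from the data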;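 note: temperature-sensitive tim23-1 mutant grown at 25 °C; 0% = DMSO wells with yeast and 100% = medium wells without yeast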
Active calls of the source: *; . = no result shown. The list is not random: actives were taken first. Their share in the collection is about 3.9%.

SMILES	tim10-1 inh	XBP1 UPR activ	CHOP UPR activ	TIM10 inh	tim23-1 inh	tim23-1 conf
Cc1nc(-c2ccccc2)sc1C(N)=O	16.6	-1.4	0.2	6.3	95.9*	7.3
CCC1(C)Cc2nc3sc(C(=O)O)c(N)c3cc2CO1 (centres undefined)	15.7	6.1	2.7	3.4	-6.1	.
CC(C)c1ccc(C(=O)CN2C(=O)NC3(CCc4ccccc43)C2=O)cc1 (centres undefined)	18.8	5.9	2.1	26.1	54.3*	44.2*
CC1CCN(S(=O)(=O)c2ccc(C(=O)N3CCCC3C(=O)O)cc2)CC1 (centres undefined)	13.9	0.3	1.6	0.9	11.6	.
COc1cc(/C=C(/C#N)c2nc3ccccc3[nH]2)ccc1OCc1ccc(C(=O)O)o1	13.5	-3.2	-0.9	4.8	14.0	.
O=C(COC(=O)CNC(=O)C1CCCCC1)Nc1ccc(Cl)cn1	17.4	-0.3	-1.2	7.4	0.1	.
CN(C)c1nc(N)c([N+](=O)[O-])c(N2CCCCCC2)n1	33.1	5.8	-1.3	8.5	54.3*	39.0*
Oc1ccccc1-c1ccn[nH]1	-3.7	1.9	0.2	-9.8	2.4	.
O=C1/C(=C/c2cccnc2)CC/C1=C\c1cccnc1	11.4	-1.1	4.1	0.9	14.1	.
COc1ccc(N2CC(C(=O)OCC(=O)Nc3cccc(C)c3)CC2=O)cc1 (centres undefined)	0.3	-4.3	0.3	-10.0	7.7	.
CCCC(CCC)c1nnc(NC(=O)c2ccco2)s1	39.5	-2.5	2.2	32.0	62.0*	63.9*
CC1CCCCC1NC(=O)c1cc2ccccc2o1 (centres undefined)	18.8	2.0	1.0	15.0	24.9	.
O=C(c1cccs1)N1CCN(c2cc(Cl)ccc2Cl)CC1	38.1	1.1	0.3	14.9	50.0	37.0
O=C(Nc1ccc(C(F)(F)F)cc1)N1CCN(c2ccnc3cc(Cl)ccc23)CC1	15.8	-4.1	4.9	24.1	51.2*	46.4*
COC(=O)N/N=C/c1ccc(-c2ccc(Cl)cc2Cl)o1	35.0	3.9	4.6	38.8	56.3*	50.0*
Cc1ccc(COc2ccsc2-c2n[nH]c(=S)n2C)cc1	39.9	-1.1	0.1	29.8	28.6	.
C/C(=N\N(c1ccccc1)c1ccccc1)c1ccc(O)cc1	-6.2	0.3	1.4	20.1	54.0*	43.5*
O=C(Oc1ccc2ccc(O)cc2c1)c1ccccc1Cl	19.0	-0.7	9.1	37.0	62.7*	51.9*
CC(/C=N/NC(=O)Cc1cccs1)=C\c1ccccc1	-16.4	2.1	4.1	-15.7	-6.7	.
Cc1cc(C(=O)Nc2ccc(Cl)cc2)c(C)n1-c1ccccc1	38.5	-9.7	-8.7	35.6	55.7*	54.1*
CC(C)(C)C(=O)Nc1nc(-c2ccc3c(c2)OCO3)cs1	29.6	4.6	8.4	31.1	55.0*	49.9*
CCOC(=O)CNC(c1ccccc1)c1cc(Br)ccc1NC(=O)OCC (centres undefined)	30.3	-2.5	0.1	20.2	21.6	.
COc1ccc(C(=O)N2CCNC(=O)C2)cc1S(=O)(=O)Nc1ccc(Br)cc1	-21.4	0.4	-1.2	2.0	-4.8	.
Cc1ccc(NC(=S)NC(=O)C2CCCC2)cc1C	29.2	-2.1	10.6	22.4	54.5*	41.5*
CC(O)[C@H]1CNC(=O)C(=O)N1CCC12CC3CC(CC(C3)C1)C2 (some centres undefined)	1.9	1.5	-0.4	7.0	1.0	.
N#C/C(=C\c1ccccc1)C(=O)NNS(=O)(=O)c1cccc([N+](=O)[O-])c1	2.9	-0.7	-0.6	-0.4	14.3	.
CCCc1ccc(S(=O)(=O)N/N=C(/C)c2ccc3c(c2)OCO3)cc1	35.3	-3.3	-0.8	14.2	52.8*	48.0*
